Active and inactive are the calls of the source.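 The calls were made as follows, unless noted: active = duplicate-averaged activation above buffer control mean plus 5 SD of those controls; inactive = the rest.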

Our source for the activation, potentiation and outcome values is PubChem BioAssay.

The nature of assay [1]: nonspecific flux increase, KCNQ1-free cells – parental CHO cells, counter-screen for KCNQ1 potentiator project (AID 493006). The following applies: parental CHO-K1 cells, FluxOR thallium flux, at 10 µM; stronger effect = higher value. A digest of the protocol:
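Assay system: Untransfected host CHO-K1 cells with FluxOR thallium dye | Probe or stimulus: Potassium/thallium depolarization pulse | Schedule: Overnight 37 °C plating, 90 min RT dye, 20 min compound | Detection: Kinetic thallium-flux fluorescence | Read-out: Max-minus-min fluorescence over baseline, percent of buffer-to-R-L3 span | Benchmarks: Low control buffer, high control R-L3 activator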
(A counterscreen serves to expose hits that act by an unwanted route or on another target.)

Assay [2] has as its target Potassium voltage-gated channel subfamily KQT member 1 (Homo sapiens) (UniProt P51787). Put plainly: enhancement of KCNQ1 channel thallium flux – FluxOR thallium flux, CHO cells, duplicates, confirmation (AID 493007;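 active = potentiation averaged over duplicate wells exceeding buffer-only control mean by more than 3 SD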;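 as to outcome: cells depolarized by a potassium plus thallium sulfate stimulus after compound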). Conditions: KCNQ1 cell line, FluxOR thallium flux fluorescence, at 10 µM; stronger effect = higher value, % of reference activator effect, buffer zero. A digest of the protocol: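 Material: KCNQ1-expressing CHO cell line; Incubation: FluxOR dye loading 90 min, compound exposure 20 min, room temperature; Detection: FluxOR Tl+ flux fluorescence, 10 s baseline plus 110 s recording; Read-out: percent activation between buffer and R-L3 responses; Control set: buffer-only wells as 0% and R-L3 activator as 100%; Replication: duplicate wells per compound.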

The target in assay [3] is Potassium voltage-gated channel subfamily KQT member 2 (Rattus norvegicus) (UniProt O88943). The assay is described as follows: KCNQ2 thallium flux enhancement – KCNQ2-CHO-K1 cells, selectivity assay for KCNQ1 potentiator project (AID 493009;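 active = mean duplicate potentiation above the buffer control mean plus 5 SD of buffer wells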;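 also: assay conditions were tuned for KCNQ1 rather than KCNQ2 modulators; signal is max minus min fluorescence divided by baseline after thallium stimulus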). The following applies: FluxOR thallium flux fluorescence, at 10 µM; stronger effect = higher value, scaled: buffer 0, activator control 100.
Chain of Potassium voltage-gated channel subfamily KQT member 2 (Rattus norvegicus) (O88943 whole entry, looked up): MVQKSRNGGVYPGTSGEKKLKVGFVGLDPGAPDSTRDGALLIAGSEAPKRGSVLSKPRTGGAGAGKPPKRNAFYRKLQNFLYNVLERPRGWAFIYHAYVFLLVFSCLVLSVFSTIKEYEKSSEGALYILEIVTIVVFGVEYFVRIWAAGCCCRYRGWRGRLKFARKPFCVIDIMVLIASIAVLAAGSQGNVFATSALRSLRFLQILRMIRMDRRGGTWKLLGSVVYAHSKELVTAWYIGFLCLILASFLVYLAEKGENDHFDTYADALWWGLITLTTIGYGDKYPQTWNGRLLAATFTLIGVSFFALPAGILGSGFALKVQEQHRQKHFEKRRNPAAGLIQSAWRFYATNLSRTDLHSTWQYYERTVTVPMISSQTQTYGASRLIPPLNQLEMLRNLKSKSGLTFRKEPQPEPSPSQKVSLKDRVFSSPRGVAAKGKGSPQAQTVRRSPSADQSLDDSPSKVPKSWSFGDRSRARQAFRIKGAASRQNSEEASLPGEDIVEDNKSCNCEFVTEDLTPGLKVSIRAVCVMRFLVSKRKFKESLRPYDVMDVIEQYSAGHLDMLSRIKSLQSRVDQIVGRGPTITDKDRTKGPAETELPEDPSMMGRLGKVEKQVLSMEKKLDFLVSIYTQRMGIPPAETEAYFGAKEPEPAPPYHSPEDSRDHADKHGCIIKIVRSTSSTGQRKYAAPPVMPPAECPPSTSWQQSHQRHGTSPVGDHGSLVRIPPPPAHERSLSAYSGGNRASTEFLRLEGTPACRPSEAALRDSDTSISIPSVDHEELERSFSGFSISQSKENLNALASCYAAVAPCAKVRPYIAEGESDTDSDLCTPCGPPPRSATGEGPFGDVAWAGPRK

The target of assay [4] is Potassium voltage-gated channel subfamily KQT member 1 (Homo sapiens) (UniProt P51787). Put plainly: KCNQ1 activators by electrophysiology – IonWorks patch clamp, KCNQ1-CHO cells, orthogonal assay for KCNQ1 potentiator project, confirmation (AID 493184;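 active = current rise at least 3 SD above the untreated control mean in each of two repeat wells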). The following applies: automated patch clamp current, at 10 µM; stronger effect = higher value. The gist of the method:
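assay system = KCNQ1-expressing CHO cells | medium = external bath solution at pH 7.4 | probe or stimulus = 2,000 ms depolarization, -90 to +40 mV | compound dosing = 10 µM final, single point | measured by = automated voltage clamp, amphotericin B perforated patch | measure = percent current increase versus pre-compound level | replication = duplicates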

Chain of Potassium voltage-gated channel subfamily KQT member 1 (Homo sapiens) (P51787 whole entry, looked up): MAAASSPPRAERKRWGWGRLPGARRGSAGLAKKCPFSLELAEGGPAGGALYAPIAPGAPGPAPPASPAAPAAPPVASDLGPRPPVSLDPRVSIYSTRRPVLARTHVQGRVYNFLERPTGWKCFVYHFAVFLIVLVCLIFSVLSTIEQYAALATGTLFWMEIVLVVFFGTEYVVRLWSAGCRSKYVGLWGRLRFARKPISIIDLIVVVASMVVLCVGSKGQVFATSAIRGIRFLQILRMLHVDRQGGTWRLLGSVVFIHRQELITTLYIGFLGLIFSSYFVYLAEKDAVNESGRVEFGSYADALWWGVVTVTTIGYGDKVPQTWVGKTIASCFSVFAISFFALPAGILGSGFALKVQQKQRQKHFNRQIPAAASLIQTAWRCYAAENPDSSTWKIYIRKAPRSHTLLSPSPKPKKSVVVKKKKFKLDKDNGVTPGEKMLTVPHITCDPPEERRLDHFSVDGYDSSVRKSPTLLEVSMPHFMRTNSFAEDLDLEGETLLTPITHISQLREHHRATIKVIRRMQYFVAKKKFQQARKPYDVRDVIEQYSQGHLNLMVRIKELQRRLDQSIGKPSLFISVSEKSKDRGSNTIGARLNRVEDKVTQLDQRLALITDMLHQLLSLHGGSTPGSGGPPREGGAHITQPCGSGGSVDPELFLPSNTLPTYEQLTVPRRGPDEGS

For `CCCSC(=S)c1c(C)[nH]n(-c2ccccc2)c1=O`, the activation in assay [1] was 352% (active). For the same molecule, the potentiation in assay [2] was 165% (active); in assay [3] it was 432% (active). The result in assay [4] was inactive.
Take `Cc1ccc(OCc2n[nH]c(=S)n2-c2ccc(Br)cc2)cc1`: the outcome in assay [1] and in assay [4] was inactive. Also, the values for the potentiation in assay [2] and in assay [3] were 22.5% (active) and 146% (active), respectively.
As for `CC(C)(C)CC(C)(C)NC(=S)NC1CCN(Cc2ccccc2)CC1`, the result in assay [1], in assay [2], in assay [3] and in assay [4] was inactive.
Consider `O=C(NC(=S)N(CCc1ccccc1)CCc1ccccc1)c1ccco1`, for which the activation in assay [1] was 408% (active). Moreover, the potentiation is 364% (active) in assay [2] and 560% (active) in assay [3]. The result in assay [4] was inactive.
The matching figures for `O=C(NC(=S)Nc1ccccc1F)c1ccc(Br)o1`: 230% (active), 55.5% (active), 261% (active) and “inactive”.
For the molecule `Fc1cccc(/C=N/NC(=S)Nc2ccccc2Cl)c1`, the outcome in assay [1] and in assay [4] was inactive. The figures for the potentiation in assay [2] and in assay [3] were 41.5% (active) and 158% (active), respectively.
As for `Cc1cc(C)c2nc(NC(=O)c3cc(C)on3)sc2c1`, the activation in assay [1] is 174% (active). For the same molecule, the potentiation in assay [2] was 36% (active); in assay [3], 166% (active). Further, the result in assay [4] was inactive.
For the molecule `O=C1OC(c2ccc(F)cc2)=N/C1=C\c1ccc(Br)o1`, in assay [1], the activation was 228% (active). The potentiation was 80.5% (active) in assay [2] and 266% (active) in assay [3]. In addition, the outcome in assay [4] was inactive.
In the case of `Cc1ccc(S(=O)(=O)N2CCN(C(=O)CCC(=O)OCC(=O)Nc3cccc(C#N)c3)CC2)cc1`, the outcome in assay [1], in assay [2], in assay [3] and in assay [4] was inactive.
Consider `CCCn1nnnc1SCC(=O)c1ccc2c(c1)OCCO2`, for which the result in assay [1], in assay [2], in assay [3] and in assay [4] was inactive.
Turning to `OCCN1CCN(C2CCC(c3ccc(F)cc3)c3ccc(F)cc32)CC1` (stereo not given), the outcome in assay [1], in assay [2], in assay [3] and in assay [4] was inactive.
In the case of `O=C(NC(=S)Nc1ccccn1)c1cc(-c2ccccc2)nc2ccccc12`, the outcome in assay [1], in assay [3] and in assay [4] was inactive. For the same molecule, the potentiation in assay [2] was 18% (active).
On to `Cc1cccc(CC2CC(=O)N(c3ccc(C)cc3Br)C2=O)c1` (stereo not given), for which the result in assay [1], in assay [2], in assay [3] and in assay [4] was inactive.
Regarding `CC1CCCC(NC(=S)NC(=O)c2cncc(Br)c2)C1C` (stereo not given), the result in assay [1], in assay [3] and in assay [4] was inactive. Besides, the potentiation in assay [2] was 32% (active).
With `COc1ccc(C2c3ccc4ccccc4c3Oc3ncn(CCN4CCOCC4)c(=N)c32)cc1` (stereo not given), the outcome in assay [1], in assay [2], in assay [3] and in assay [4] was inactive.
With `COC(=O)c1ccc(CSc2ncnc3sc(C)c(C)c23)o1`, in assay [1], the activation is 155% (active). Also, the potentiation is 24% (active) in assay [2] and 163% (active) in assay [3]. In assay [4], the result was inactive.
The matching figures for `CCN(CC)CC(=O)Nc1ccc2c(c1)Nc1ccccc1CC2`: 234% (active), 98% (active), 217% (active) and “inactive”.
As for `CS(=O)(=O)N1CCC(C(=O)Nc2ccc(OCc3ccccc3)cc2)CC1`, the result in assay [1], in assay [2], in assay [3] and in assay [4] was inactive.
With `O=[N+]([O-])c1cc(C(F)(F)F)ccc1Oc1cccnc1[N+](=O)[O-]`, the result in assay [1], in assay [2], in assay [3] and in assay [4] was inactive.
For `Cc1ccc(C(C)C)c(OCc2n[nH]c(=S)o2)c1`, in assay [1], the activation is 154% (active). For the same molecule, the figures for the potentiation in assay [2] and in assay [3] were 27% (active) and 160% (active), respectively. Besides, the result in assay [4] was inactive.
As for `CCCCn1c(=O)nc2n(-c3ccccc3C)c3ccccc3cc-2c1=O`, the result in assay [1], in assay [2], in assay [3] and in assay [4] was inactive.
For the molecule `CSc1ccc(NC(=O)CC(C)=O)cc1`, the outcome in assay [1], in assay [2], in assay [3] and in assay [4] was inactive.
In the case of `COc1ccc(Nc2nc(-c3sc(C)nc3C)cs2)c(OC)c1`, the result in assay [1], in assay [2], in assay [3] and in assay [4] was inactive.
For the molecule `NC(=O)c1nsc(C(=O)N(CC(=O)NC2CCCCC2)c2ccc(Cl)cc2)c1N`, the outcome in assay [1], in assay [2], in assay [3] and in assay [4] was inactive.
`CC(C)NC(=O)C1(S(=O)(=O)c2ccccc2)CC=CC1`: the outcome in assay [1], in assay [2], in assay [3] and in assay [4] was inactive.
Take `O=C(NC(=S)Nc1nc2ccccc2s1)c1ccco1`: in assay [1], the activation was 183% (active). In addition, the potentiation in assay [2] is 31% (active); in assay [3], 172% (active). In assay [4], the result was inactive.
The matching figures for `CCC(C)CCCCCCCCCCC(=O)O` (stereo not given): 382% (active), 318% (active), 302% (active) and “inactive”.
Turning to `CC(C)(C)n1nnnc1C(c1cc2cc3c(cc2[nH]c1=O)OCCO3)N1CCSCC1` (stereo not given), the result in assay [1], in assay [2], in assay [3] and in assay [4] was inactive.
Consider `O=c1c2cccnc2n(-c2ccccc2)n1Cc1ccc(Cl)cc1`, for which the result in assay [1], in assay [2], in assay [3] and in assay [4] was inactive.
Regarding `Cc1cccc(S(=O)(=O)Nc2cccc3c2C(=O)c2ccccc2-3)c1`, the result in assay [1] and in assay [4] was inactive. Also, the potentiation is 43.5% (active) in assay [2] and 152% (active) in assay [3].
